Among the data in PubChem BioAssay AID1665 (Sanford-Burnham Center for Chemical Genomics, 2009) are cell count and nuclear translocation activity values, retold here.

SMILES strings stand for the structures. The whole screen tested about 190,000 compounds, of which about 590 (0.31%) were called active.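 The calls were made as follows: active = nuclear translocation activity above 50% at 5 µM, with a well cell count of 50 or more; inconclusive = wells under 50 cells across six images, flagged as toxic; inactive = the rest.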 What follows is part of a selection rich in actives, with near analogues and random picks from the rest.

This experiment is described as follows: modulators of beta-catenin nuclear translocation, primary screen, imaging, HeLa cells, immunofluorescence, high-content (AID 1665).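 As to nuclear translocation activity: plate controls were DMSO negative control for no effect and GSK-3 inhibitor IX positive control for full effect.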 The conditions noted are these: at 5 µM; cell count: measured here: cell count, cytotoxicity flag; nuclear translocation activity: stronger effect = higher value. In a few lines:
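Assay system: human HeLa cells, native beta-catenin; doses: 5 µM primary, 0.02–20 µM confirmation; incubation: compound treatment 24 h, 37°C, 5% CO2; technique: fluorescence imaging of beta-catenin antibody stain plus DAPI; measure: % activation, nuclear-to-cytoplasmic median beta-catenin signal ratio per cell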
In the case of `CCN(CC)CCCN=Cc1c(O)n(-c2ccc(C)cc2)c(=O)c2ccccc12`, the cell count amounted to 1350 cells and the nuclear translocation activity was -0.1% (inactive).

Regarding `Cc1cc(-c2n[nH]c(=S)n2/N=C/c2ccco2)n[nH]1`, the cell count stood at 1280 cells and the nuclear translocation activity is -0.9% (inactive).

With `Cc1cc(CO)nn1-c1ccc([N+](=O)[O-])cc1`, the cell count worked out at 1190 cells and the nuclear translocation activity is -2.5% (inactive).

For `Cc1nn(CC(=O)N/N=C/c2ccc(F)cc2)c(C)c1[N+](=O)[O-]`, the cell count worked out at 1290 cells and the nuclear translocation activity was 0.3% (inactive).

As to `O=[N+]([O-])c1cccc2ncccc12`, the cell count amounted to 1340 cells and the nuclear translocation activity was -0.4% (inactive).

On to `CCOc1ccccc1N1CN(Cc2ccccc2)CNC1=S`, for which the cell count stood at 1340 cells and the nuclear translocation activity is -1.3% (inactive).

Consider `COc1ccc(N2C(=O)c3ccccc3NC2c2ccc(OC)c(CN3CCOCC3)c2)cc1` (stereo unspecified), for which the cell count was 1290 cells and the nuclear translocation activity was 0.6% (inactive).

Regarding `Cc1ccc(/C=N/NC(=S)Nc2cccc(S(=O)(=O)N(C)C)c2)o1`, the cell count came to 1210 cells and the nuclear translocation activity was 2.8% (inactive).

As for `COc1ccc(C(CC(=O)N2CCN(c3ccccc3)CC2)c2c(O)cc(OC)cc2OC)cc1` (stereo unspecified), the cell count amounted to 1050 cells and the nuclear translocation activity is 0.9% (inactive).

For `O=C(N/N=C/c1cccc([N+](=O)[O-])c1)c1ccncc1`, the cell count stood at 1370 cells and the nuclear translocation activity was -0.3% (inactive).

For `O=C(Nc1nnc(CCN2CCCCC2)s1)c1cccc(Cl)c1`, the cell count stood at 1310 cells and the nuclear translocation activity was 0.2% (inactive).

Regarding `C=CCOC(=O)C1=C(C)NC(SCC(=O)OCC)=C(C#N)C1c1ccc(C)cc1` (stereo unspecified), the cell count amounted to 1350 cells and the nuclear translocation activity is 0.1% (inactive).

With `COC(=O)c1ccc(S(=O)(=O)NCc2ccccc2)n1C`, the cell count stood at 1270 cells and the nuclear translocation activity is 0.3% (inactive).

As to `COc1ccc(Nc2nc(Cl)nc(NCc3ccco3)n2)cc1`, the cell count worked out at 1380 cells and the nuclear translocation activity is 3% (inactive).

With `CSC1=NCCN1C(=O)Cc1cccc2ccccc12`, the cell count was 1340 cells and the nuclear translocation activity was 0.5% (inactive).

Turning to `CCOc1cccc(C(=O)Nc2cccnc2)c1`, the cell count amounted to 1110 cells and the nuclear translocation activity was -2.1% (inactive).

As to `COc1c(N2CCN(C(=S)Nc3ccccc3F)C(C)C2)c(F)cc2c(=O)c(C(=O)O)cn(C3CC3)c12` (stereo unspecified), the cell count was 1380 cells and the nuclear translocation activity was 0.4% (inactive).

For the compound `COc1ccc2c(CC(=O)OCC(=O)NC(N)=O)coc2c1`, the cell count is 1100 cells and the nuclear translocation activity was -0.9% (inactive).

Take `CCOC(=O)c1cc(NC(=O)c2cccnc2)cc(C(=O)OCC)c1`: the cell count was 1120 cells and the nuclear translocation activity was 0.3% (inactive).

In the case of `CCN1CCN(c2nc(Nc3cccc(F)c3)nc(N)c2[N+](=O)[O-])CC1`, the cell count is 1210 cells and the nuclear translocation activity was -1.4% (inactive).

On to `CSc1ccc(NC(=O)/C=C/C(=O)O)cc1`, for which the cell count came to 1010 cells and the nuclear translocation activity was 2.1% (inactive).

On to `NS(=O)(=O)c1ccc(NC2=CC(c3ccc(F)cc3)N(c3ccc(S(N)(=O)=O)cc3)C2=O)cc1` (stereo unspecified), for which the cell count was determined as 1320 cells and the nuclear translocation activity is 0.9% (inactive).

With `Nc1c(N(CCO)C(=O)C2CCCCC2)c(=O)[nH]c(=O)n1Cc1ccccc1`, the cell count was determined as 1350 cells and the nuclear translocation activity was 0.2% (inactive).

`COc1ccc(C(=O)CN2C(=O)NC(C)(c3ccc(C)cc3)C2=O)cc1OC` (stereo unspecified): the cell count came to 931 cells and the nuclear translocation activity was -3.5% (inactive).

Take `CCc1nc2sc(C(=O)O)c(N)c2c2c1CCCC2`: the cell count stood at 1230 cells and the nuclear translocation activity is 2.4% (inactive).

`CN(C)/C=C(/C(=O)c1ccc(Cl)c(Cl)c1)c1nnnn1-c1ccccc1`: the cell count turned out to be 1260 cells and the nuclear translocation activity was 0% (inactive).

For `CC(C)Sc1nnc([C@H](Cc2ccccc2)NC(=O)OC(C)(C)C)o1`, the cell count worked out at 1410 cells and the nuclear translocation activity is 0.4% (inactive).

Regarding `Nc1nnn(CC(=O)N/N=C/c2ccc(O)cc2)n1`, the cell count came to 1300 cells and the nuclear translocation activity is -1.2% (inactive).

Regarding `COC(=O)c1ccccc1N=Nc1c(C)[nH][nH]c1=O`, the cell count turned out to be 1310 cells and the nuclear translocation activity was -1.6% (inactive).

As for `O=C(c1c(Cl)cccc1Cl)N1CCN(c2cccc3[nH]ccc23)CC1`, the cell count is 1260 cells and the nuclear translocation activity was -1.5% (inactive).

With `Cc1cc(=O)[nH]c(N/N=C/c2ccc3c(c2)OCCO3)n1`, the cell count was found to be 1320 cells and the nuclear translocation activity is -0.5% (inactive).

On to `Oc1ccc2ccccc2c1C=Nc1ccccc1`, for which the cell count worked out at 1230 cells and the nuclear translocation activity is 1.3% (inactive).

On to `CC(C)c1c(O)nc(SCCOc2ccc(Cl)cc2)[nH]c1=O`, for which the cell count amounted to 1310 cells and the nuclear translocation activity was 0.9% (inactive).

`COc1ccc(Cc2nnc(NC(=O)c3cc(OC)c(OC)c(OC)c3)s2)cc1OC`: the cell count is 371 cells and the nuclear translocation activity is 53.4% (active).

Take `Cc1ccc2[nH]c(=O)c(CC=C(Cl)Cl)c(C)c2c1`: the cell count was 484 cells and the nuclear translocation activity was -1.1% (inactive).

For `O=C(Nc1ccc(S(=O)(=O)Nc2nccs2)cc1)c1cccc(S(=O)(=O)N2CCOCC2)c1`, the cell count was determined as 1290 cells and the nuclear translocation activity was 0.8% (inactive).

With `COCCCn1c(-c2cccs2)nc2nc3ccccc3nc21`, the cell count came to 1370 cells and the nuclear translocation activity was -0.5% (inactive).

As to `COc1ccc(C(=O)n2nc(-c3ccc(C)cc3)nc2N)cc1OC`, the cell count is 579 cells and the nuclear translocation activity was 100% (active).

Turning to `O=[N+]([O-])c1ccc(N=Cc2c(O)ccc3ccccc23)cc1`, the cell count turned out to be 1330 cells and the nuclear translocation activity is 0.8% (inactive).

As to `COc1cc2nc(Cl)nc(NCCO)c2cc1OC`, the cell count was 1310 cells and the nuclear translocation activity is 0.1% (inactive).

For `COc1ccc(Cl)cc1C(=O)NNC(=O)c1nc2nc(C)cc(C)n2n1`, the cell count came out at 1330 cells and the nuclear translocation activity is 1.2% (inactive).

Consider `CCc1ccccc1NC(=O)CSc1nnc(CCNC(=O)OC(C)(C)C)o1`, for which the cell count stood at 1310 cells and the nuclear translocation activity is 1% (inactive).

On to `COc1ccc(C(=O)N/N=C2\CCS(=O)(=O)c3ccc(F)cc32)cc1OC`, for which the cell count was found to be 1320 cells and the nuclear translocation activity was 0.5% (inactive).

As to `CCCC(=O)Nc1nc2ccc(NC(=O)c3c(F)c(F)c(OC)c(F)c3F)cc2s1`, the cell count turned out to be 260 cells and the nuclear translocation activity was 57.6% (active).

Consider `Cc1c(C(=O)N(Cc2ccccc2)Cc2cccnc2)cnn1-c1ccc(F)cc1`, for which the cell count stood at 1030 cells and the nuclear translocation activity was 0.4% (inactive).

Regarding `COc1ccc(NC(=O)c2cn(-c3ccccc3)nc2SC)cc1`, the cell count came out at 1240 cells and the nuclear translocation activity is 0.1% (inactive).

As for `Cc1ccc(C(=O)Nc2nc(N)n(-c3ccccc3)n2)cc1`, the cell count came out at 1180 cells and the nuclear translocation activity was -1.1% (inactive).

Consider `Cc1cccc(N=C2NC(=O)/C(=C/c3cn(C)c4ccccc34)S2)c1`, for which the cell count worked out at 1040 cells and the nuclear translocation activity was 0.7% (inactive).

`CCOc1cccc(-n2nnnc2-c2ccc(OC)cc2)c1`: the cell count is 184 cells and the nuclear translocation activity is 63.9% (active).

As for `Cc1ccc(NC(=O)/C(=C\c2ccccc2)NC(=O)c2ccco2)cc1`, the cell count stood at 1370 cells and the nuclear translocation activity is 0.2% (inactive).

`CC(=O)NNC(=O)c1csc(Cc2c(Cl)sc3ccc(Cl)cc23)n1`: the cell count amounted to 1250 cells and the nuclear translocation activity is -0.8% (inactive).

Take `Brc1ccc(-c2nn[nH]n2)cc1`: the cell count amounted to 1320 cells and the nuclear translocation activity was 0.9% (inactive).

Turning to `COC(=O)c1cc(NC(=O)c2ccco2)ccc1N1CCOCC1`, the cell count was determined as 1200 cells and the nuclear translocation activity is -0.7% (inactive).

Take `O=C(NCC1CCCO1)c1ccccc1-c1nc(-c2ccccc2Cl)no1` (stereo unspecified): the cell count was determined as 1310 cells and the nuclear translocation activity was 0% (inactive).

Consider `O=C(NC1CCCCC1)c1cc(C2CC2)on1`, for which the cell count stood at 1290 cells and the nuclear translocation activity was -0.2% (inactive).

As to `C=CCSC(CC)(CC)C(N)=O`, the cell count was found to be 1320 cells and the nuclear translocation activity is 0.1% (inactive).

Take `COc1ccc(C(C(=O)NC(C)(C)C)N(C(=O)Cn2nnc3ccccc32)c2ccc(C(C)=O)cc2)cc1O` (stereo unspecified): the cell count amounted to 1370 cells and the nuclear translocation activity was -1% (inactive).

For the compound `CCCC(=O)Nc1ccc2c(c1)nc(CCNC(=O)c1ccco1)n2C`, the cell count was determined as 1400 cells and the nuclear translocation activity is -1.3% (inactive).
